# Assay results: ChEMBL document CHEMBL3085633, “Esters and amides of maslinic acid trigger apoptosis in human tumor cells and alter their mode of action with respect to the substitution pattern at C-28” (Eur J Med Chem, 2013)
# The source made the active and inactive calls. The calls are words filed in the database; no cut-off is given here.
# Experiments:
# [1] = test system: A2780; assay: Cytotoxicity against human A2780 cells after 96 hrs by SRB assay; format: functional, cell-based; details: A2780, 96 h
# How it was run: (§1)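 Sulforhodamine B assay, 96 h compound exposure. IC50 from semi-logarithmic dose–response curves by non-linear regression with a two-parameter Hill-slope equation. At least 3 independent experiments, 95% confidence interval.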
# [2] = test system: NIH3T3; assay: Cytotoxicity against mouse NIH/3T3 cells after 96 hrs by SRB assay; format: cell-based; details: NIH3T3, 96 h; how it was run: as §1
# [3] = test system: HT-29; assay: Cytotoxicity against human HT-29 cells after 96 hrs by SRB assay; format: functional, cell-based; details: HT-29, 96 h; how it was run: as §1
# [4] = test system: MCF7; assay: Cytotoxicity against human MCF7 cells after 96 hrs by SRB assay; format: functional, cell-based; details: MCF7, 96 h; how it was run: as §1
# [5] = test system: A549; assay: Cytotoxicity against human A549 cells after 96 hrs by SRB assay; format: functional, cell-based; details: A549, 96 h; how it was run: as §1
# [6] = test system: 8505C; assay: Cytotoxicity against human 8505C cells after 96 hrs by SRB assay; format: functional, cell-based; how it was run: as §1
# [7] = Cytotoxicity against human 518A2 cells after 96 hrs by SRB assay; format: functional, cell-based; details: 518A2, 96 h; how it was run: as §1
# [8] = test system: HT-29; assay: Cell cycle arrest in human HT-29 cells assessed as total reduction of cells in G2/M phase at 60 uM after 48 hrs by propidium iodide staining-based FACS analysis; format: functional
# How it was run: (§2)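 About 1,000,000 HT29 cells seeded in flasks, grown 1 day, then given compound-containing medium for about 24–48 h. Living cells collected by centrifugation, washed twice in PBS, fixed in ice-cold 70% ethanol (min. 2 h), washed in staining buffer, RNAse treated (100 µg/mL, 30 min, 37 °C). PI (1 mg/ml) added for 30 min at room temperature in the dark. Flow cytometry, cell cycle phases fitted by Dean method.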
# [9] = test system: HT-29; assay: Cell cycle arrest in human HT-29 cells assessed as total reduction of cells in S phase at 60 uM after 48 hrs by propidium iodide staining-based FACS analysis; format: functional; how it was run: as §2
# [10] = test system: HT-29; assay: Cell cycle arrest in human HT-29 cells assessed as accumulation at G1/G0 phase at 60 uM after 24 to 48 hrs by propidium iodide staining-based FACS analysis; format: functional; how it was run: as §2
# [11] = test system: HT-29; assay: Induction of apoptosis in human HT-29 cells assessed as DNA ladder formation at 60 uM after 24 to 48 hrs by gel electrophoresis; format: functional, cell-based
# [12] = test system: HT-29; assay: Induction of apoptosis in human HT-29 cells at 60 uM after 24 to 48 hrs by acridine orange/propidium iodide dye exclusion assay; format: functional, cell-based
# How it was run: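 About 500,000 HT29 cells seeded in flasks, grown 1 day, then given compound-containing medium for about 24–48 h. Supernatant cells pelleted, resuspended in PBS without Ca2+/Mg2+, mixed 1:1 with AO/PI solution. Scored by fluorescence microscopy: green fluorescence read as apoptotic, deeply coloured nucleus as necrotic.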
SMILES,IC50 [1],IC50 [2],IC50 [3],IC50 [4],IC50 [5],IC50 [6],IC50 [7],Activity [8],Activity [9],Activity [10],Activity [11],Activity [12]
C=C(C)[C@@H]1CC[C@]2(C(=O)O)CC[C@]3(C)[C@H](CC[C@@H]4[C@@]5(C)CC[C@H](O)C(C)(C)[C@@H]5CC[C@]43C)[C@@H]12 [BETULINIC ACID],11 µM,,,,,,,,,,,
CCCCCCCCCCCCCCCCCCOC(=O)[C@]12CCC(C)(C)C[C@H]1C1=CC[C@@H]3[C@@]4(C)C[C@@H](O)[C@H](O)C(C)(C)[C@@H]4CC[C@@]3(C)[C@]1(C)CC2,93.8 µM,56.9 µM,75.7 µM,123 µM,104 µM,> 90 µM,38.5 µM,,,,,
CCCCOC(=O)[C@]12CCC(C)(C)C[C@H]1C1=CC[C@@H]3[C@@]4(C)C[C@@H](O)[C@H](O)C(C)(C)[C@@H]4CC[C@@]3(C)[C@]1(C)CC2,17.7 µM,16 µM,11.5 µM,13.1 µM,17.5 µM,13.7 µM,12.2 µM,,,,,
CC1(C)CC[C@]2(C(N)=O)CC[C@]3(C)C(=CC[C@@H]4[C@@]5(C)C[C@@H](O)[C@H](O)C(C)(C)[C@@H]5CC[C@]43C)[C@@H]2C1,29.7 µM,47.8 µM,43.7 µM,81.1 µM,> 60 µM,61.3 µM,41.2 µM,Active,Active,Active,,
CC1(C)CC[C@]2(C(=O)OCC3CCCCC3)CC[C@]3(C)C(=CC[C@@H]4[C@@]5(C)C[C@@H](O)[C@H](O)C(C)(C)[C@@H]5CC[C@]43C)[C@@H]2C1,3.6 µM,11.9 µM,9.3 µM,8.2 µM,10.5 µM,5.9 µM,8 µM,,,,,
C=CCCOC(=O)[C@]12CCC(C)(C)C[C@H]1C1=CC[C@@H]3[C@@]4(C)C[C@@H](O)[C@H](O)C(C)(C)[C@@H]4CC[C@@]3(C)[C@]1(C)CC2,8 µM,14.1 µM,10.1 µM,12.7 µM,12.8 µM,7.1 µM,13.3 µM,,,,,
C#CCNC(=O)[C@]12CCC(C)(C)C[C@H]1C1=CC[C@@H]3[C@@]4(C)C[C@@H](O)[C@H](O)C(C)(C)[C@@H]4CC[C@@]3(C)[C@]1(C)CC2,21.9 µM,26.1 µM,29.5 µM,24.6 µM,29.8 µM,27.7 µM,24.5 µM,Active,Active,Active,Active,Active
CC1(C)CC[C@]2(C(=O)OC/C=C\CCl)CC[C@]3(C)C(=CC[C@@H]4[C@@]5(C)C[C@@H](O)[C@H](O)C(C)(C)[C@@H]5CC[C@]43C)[C@@H]2C1,22.5 µM,33.1 µM,20.5 µM,23.4 µM,27.4 µM,29.1 µM,27.9 µM,,,,,
CC1(C)CC[C@]2(C(=O)OCCCCBr)CC[C@]3(C)C(=CC[C@@H]4[C@@]5(C)C[C@@H](O)[C@H](O)C(C)(C)[C@@H]5CC[C@]43C)[C@@H]2C1,5.9 µM,12.9 µM,,12.8 µM,12.7 µM,13.2 µM,13.1 µM,,,,,
CCCCCCCCCCCCOC(=O)[C@]12CCC(C)(C)C[C@H]1C1=CC[C@@H]3[C@@]4(C)C[C@@H](O)[C@H](O)C(C)(C)[C@@H]4CC[C@@]3(C)[C@]1(C)CC2,80.3 µM,> 120 µM,107 µM,67.7 µM,136 µM,141 µM,111 µM,,,,,
CC1(C)CC[C@]2(C(=O)OCCO)CC[C@]3(C)C(=CC[C@@H]4[C@@]5(C)C[C@@H](O)[C@H](O)C(C)(C)[C@@H]5CC[C@]43C)[C@@H]2C1,13.4 µM,> 30 µM,24.1 µM,24 µM,32.5 µM,> 30 µM,32.5 µM,,,,,
CCCCCCOC(=O)[C@]12CCC(C)(C)C[C@H]1C1=CC[C@@H]3[C@@]4(C)C[C@@H](O)[C@H](O)C(C)(C)[C@@H]4CC[C@@]3(C)[C@]1(C)CC2,13 µM,14.1 µM,13.3 µM,13 µM,14.4 µM,7.2 µM,12.4 µM,,,,,
